Data reported in ChEMBL document CHEMBL1151238, “New stilbene derivatives from Calligonum leucocladum” (2004).
In brackets after ≈: the same amount, converted by molar mass.

Tests used:
Format in all cases: functional
Staphylococcus aureus [1] = assay: Antimicrobial activity against methicillin-resistant Staphylococcus aureus COL after 24 hrs
Procedure, shortened: (§1)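 Overnight 37 °C Mueller-Hinton broth cultures of clinical isolates or strain COL were diluted in 0.85% NaCl and spotted by inoculator at about 10⁶ cfu/mL. Plates were held 37 °C for 24 h. MIC was taken as the lowest concentration giving complete growth inhibition.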

Staphylococcus aureus [2] = assay: Antimicrobial activity against methicillin-resistant Staphylococcus aureus 8 after 24 hrs; procedure, shortened: as §1
Staphylococcus aureus [3] = assay: Antimicrobial activity against methicillin-resistant Staphylococcus aureus 1 after 24 hrs; procedure, shortened: as §1
Staphylococcus aureus [4] = assay: Antimicrobial activity against methicillin-resistant Staphylococcus aureus 5 after 24 hrs; procedure, shortened: as §1
Staphylococcus aureus [5] = assay: Antimicrobial activity against methicillin-resistant Staphylococcus aureus 2 after 24 hrs; procedure, shortened: as §1
[6] = DPPH radical scavenging activity assessed as ratio of absorbance at 20 uM relative to L-cysteine
Procedure, shortened: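 Test compound at 20 μM in ethanolic solution, mixed with ethanol, 50 mM MES buffer (pH 5.5) and 0.5 mM DPPH in ethanol. Decrease in absorbance at 517 nm read after 30 min. L-Cysteine served as reference. Value given as the ratio of absorbance between L-cysteine and test compound.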

Staphylococcus aureus [7] = assay: Antimicrobial activity against methicillin-resistant Staphylococcus aureus 4 after 24 hrs; procedure, shortened: as §1
Staphylococcus aureus [8] = assay: Antimicrobial activity against methicillin-resistant Staphylococcus aureus 12 after 24 hrs; procedure, shortened: as §1

Question: Which results are given for `O=C(OC[C@H]1O[C@@H](Oc2cc(O)cc(/C=C/c3ccc(O)cc3)c2)[C@H](O)[C@@H](O)[C@@H]1O)c1cc(O)c(O)c(O)c1`?
Answer: MIC (Staphylococcus aureus [1]): > 250 µg/mL; MIC (Staphylococcus aureus [2]): 125 µg/mL (≈ 230 µM); MIC (Staphylococcus aureus [3]): 125 µg/mL (≈ 230 µM); MIC (Staphylococcus aureus [4]): > 250 µg/mL; MIC (Staphylococcus aureus [5]): 125 µg/mL (≈ 230 µM); Ratio [6]: 1.3; MIC (Staphylococcus aureus [7]): 125 µg/mL (≈ 230 µM); MIC (Staphylococcus aureus [8]): 250 µg/mL (≈ 461 µM)

Question: For `CC(=O)O[C@@H]1CO[C@@H](Oc2cc(O)cc(/C=C/c3ccc(O)cc3)c2)[C@H](O)[C@H]1O`, which Ratio [6] is on record?
Answer: The Ratio was 0.2.

Question: With `OC[C@H]1O[C@@H](Oc2cc(O)cc(/C=C/c3ccc(O)cc3)c2)[C@H](O)[C@@H](O)[C@@H]1O` as the compound, how does the Ratio [6] read?
Answer: The Ratio was 0.54.

Question: For `OC[C@H]1O[C@@H](Oc2cc(O)cc(/C=C/c3ccccc3)c2)[C@H](O)[C@@H](O)[C@@H]1O`, which Ratio [6] is on record?
Answer: The Ratio was 0.14.

Question: With `Oc1ccc(/C=C/c2cc(O)cc(O[C@@H]3OC[C@@H](O)[C@H](O)[C@H]3O)c2)cc1` as the compound, how does the Ratio [6] read?
Answer: Its Ratio is 0.42.

Question: Which MIC (Staphylococcus aureus [1]) does the source give for `Cc1onc(-c2ccccc2)c1C(=O)N[C@@H]1C(=O)N2[C@@H]1SC(C)(C)[C@@H]2C(=O)O` [OXACILLIN] here?
Answer: The MIC was 512 µg/mL (≈ 1280 µM).

Question: What about the MIC (Staphylococcus aureus [2]) of the same compound?
Answer: Its MIC is 256 µg/mL (≈ 638 µM).

Question: And the MIC (Staphylococcus aureus [3])?
Answer: Its MIC is 512 µg/mL (≈ 1280 µM).

Question: And the MIC (Staphylococcus aureus [4])?
Answer: Its MIC is 256 µg/mL (≈ 638 µM).

Question: What about the MIC (Staphylococcus aureus [5]) of the same compound?
Answer: The MIC was 256 µg/mL (≈ 638 µM).

Question: And the MIC (Staphylococcus aureus [7])?
Answer: The MIC was 256 µg/mL (≈ 638 µM).

Question: And the MIC (Staphylococcus aureus [8])?
Answer: The MIC was 512 µg/mL (≈ 1280 µM).

Question: Which MIC (Staphylococcus aureus [1]) does the source give for `Oc1cc(O)cc(/C=C/c2ccccc2)c1` [PINOSYLVIN] here?
Answer: The MIC was 125 µg/mL (≈ 589 µM).

Question: And the MIC (Staphylococcus aureus [2])?
Answer: Its MIC is greater than 250 µg/mL.

Question: And the MIC (Staphylococcus aureus [3])?
Answer: Its MIC is greater than 250 µg/mL.

Question: And the MIC (Staphylococcus aureus [4])?
Answer: The MIC was 125 µg/mL (≈ 589 µM).

Question: What about the MIC (Staphylococcus aureus [5]) of the same compound?
Answer: Its MIC is greater than 250 µg/mL.

Question: And the Ratio [6]?
Answer: The Ratio was 0.52.

Question: And the MIC (Staphylococcus aureus [7])?
Answer: Its MIC is greater than 250 µg/mL.

Question: And the MIC (Staphylococcus aureus [8])?
Answer: Its MIC is greater than 250 µg/mL.

Question: With `Oc1ccc(/C=C/c2cc(O)cc(O)c2)cc1` [RESVERATROL] as the compound, how does the MIC (Staphylococcus aureus [1]) read?
Answer: The MIC was greater than 250 µg/mL.

Question: What about the MIC (Staphylococcus aureus [2]) of the same compound?
Answer: The MIC was greater than 250 µg/mL.

Question: And the MIC (Staphylococcus aureus [3])?
Answer: The MIC was greater than 250 µg/mL.

Question: What about the MIC (Staphylococcus aureus [4]) of the same compound?
Answer: Its MIC is greater than 250 µg/mL.

Question: And the MIC (Staphylococcus aureus [5])?
Answer: The MIC was greater than 250 µg/mL.

Question: What about the Ratio [6] of the same compound?
Answer: The Ratio was 1.77.

Question: What about the MIC (Staphylococcus aureus [7]) of the same compound?
Answer: The MIC was greater than 250 µg/mL.

Question: What about the MIC (Staphylococcus aureus [8]) of the same compound?
Answer: Its MIC is greater than 250 µg/mL.
